The values below come from ChEMBL document CHEMBL4513216, “Probing the Open Global Health Chemical Diversity Library for Multistage-Active Starting Points for Next-Generation Antimalarials” (ACS Infect Dis, 2020).

The data set can be described thus: Toxicity liver stage against HepG2, at 10uM. The note with it: human, HepG2-A16-CD81EGFP cells; read-out: INHIBITION
Also noted: test concentration 10 uM, cell line HepG2-A16-CD81EGFP. Format: cell-based. The essentials: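 Uninfected HepG2-A16-CD81EGFP cells, 3 × 10^3 per well, 1536-well, plated on prespotted compound at 10 μM final, parasite-free screening media added to match infected plates; puromycin 10 μM positive, DMSO 0.5% negative; run in parallel with 48 h PbLuc assay at 37 °C, 5% CO2; viability by CellTiter-Glo luminescence, normalized to controls.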
Regarding `CC(C)(C)CN1CC(O)CN(C(=O)c2cccc(C(F)(F)F)c2)CC1=O` (configuration not stated), the cytotoxicity at 10 µM was 5.99%. Regarding `COc1ccc(-c2csc3c2c(N)nc(=O)n3CCCN(C)C)cc1`, the cytotoxicity at 10 µM was -54%. In the case of `O=C(CN1C(=O)CCC1=O)N1CCOCC1` it was 2.48%.

As to `COC(=O)c1ccc(S(=O)(=O)NC2CNC(=O)C2)cc1` (configuration not stated), the cytotoxicity at 10 µM is -7.27%. `O=C(Nc1cnccn1)[C@H]1C[C@H]2OCC[C@H]2N(c2ncc(F)cn2)C1`: the cytotoxicity at 10 µM came to 16.4%. On to `CC(C)N1CCC(c2ccnc3c(C(=O)N4CCCC4)ncn23)CC1`, for which the cytotoxicity at 10 µM was -5.49%. The figure for `O=C(c1cnccn1)N1CCn2cnc(COCC3CC3)c2C1` is 7.14%.

Take `CC(C)CCNc1c(C#N)c2c(c3nncn13)CN(C)CC2`: the cytotoxicity at 10 µM stood at 9.26%. In the case of `Cc1oc(-c2nc(C#N)c(NC(C)C)o2)cc1S(=O)(=O)N1CCCCC1`, the cytotoxicity at 10 µM turned out to be 4.28%. In the case of `C=C/C=c1\c(=C/C)oc2c(NCc3ccccc3)ncnc12` it was 21.3%; in that of `Cc1cccc2c1cnn2CCCNC(=O)CCCC(=O)O`, -11.1%; in that of `Cc1cc(C)n(-c2nc(C(=O)NCCN3CCC(C)CC3)cs2)n1`, 10.2%.

For the compound `Cc1nc(O)c2c(n1)CCN(Cc1cc(C)sc1C)CC2`, the cytotoxicity at 10 µM is -9%. On to `Cc1cc(C(F)(F)F)c2c(C3CCN(S(=O)(=O)N(C)C)CC3)noc2n1`, for which the cytotoxicity at 10 µM was found to be 3.63%. Consider `CCCc1nn(Cc2csc(CC)n2)c(=O)o1`, for which the cytotoxicity at 10 µM was -43.1%. The figure for `COCc1nc(-c2ccc(S(=O)(=O)N3CCCC3)cc2)cs1` is -49.8%; for `COCCN1CCC(CNc2nc3ccccc3o2)CC1` it is -53.6%; for `COC(=O)NCC(=O)N1CCCC1c1nc(-c2ccccc2F)c[nH]1` (configuration not stated) it is 8.01%. `Cc1ccc(C(C)NC(=O)N2CCCN(CC(F)F)CC2)s1` (configuration not stated): the cytotoxicity at 10 µM was found to be 3.44%. In the case of `CC1CN(c2ncnc3sccc23)CCN1c1nccs1` (configuration not stated) it was 32.1%; in that of `CSCC(=O)N1CCN(CC(O)C(C)(C)C)CC1` (configuration not stated), -5.66%; in that of `COc1cc2c(cc1CNCc1cccnc1OC)OC(C)C2` (configuration not stated), 3.67%. The figure for `NC(=O)C(NCc1cccs1)c1ccccc1` (configuration not stated) is -41.5%; for `Cc1occc1C(=O)NCC(=O)N(C)CCCOc1ccccc1` it is -50.2%. The figure for `CC(CNC(=O)CCCc1ccccn1)c1ccsc1` (configuration not stated) is 7.42%; for `CCS(=O)(=O)N1Cc2ccccc2CC1C(=O)OCc1cc(C)no1` (configuration not stated) it is -13%. On to `CCN(CCCNC(=O)c1ccc(C)[nH]c1=O)S(C)(=O)=O`, for which the cytotoxicity at 10 µM is -8.01%. In the case of `Cc1ccc(C(CNCc2ncc[nH]2)N2CCOCC2)s1` (configuration not stated) it was 12%.

Take `Cc1nc2c(c(C)c1CC(=O)Nc1ccccc1F)c(=O)[nH]n2C`: the cytotoxicity at 10 µM is 0.177%. For the compound `CC(C)c1ocnc1C(=O)NC1(c2cccc(F)c2)CCOCC1`, the cytotoxicity at 10 µM was 6.81%. The figure for `Cc1ccc(C(=O)N2CCCC(n3cncn3)C2)o1` (configuration not stated) is 4.35%; for `Cc1nnc2n1CC(CNc1cnc3ccccc3n1)CC2` (configuration not stated) it is -41.5%. For `CNC(=O)c1ccc(OC)c(NCc2ncc(-c3cccs3)o2)c1`, the cytotoxicity at 10 µM turned out to be 14%. For `CC(CCN(C)C)NC(=O)N1CCSC(C)(C)C1` (configuration not stated), the cytotoxicity at 10 µM was 5.4%. In the case of `Cc1ccccc1CN(C)CC(O)COCc1ccccc1Cl` (configuration not stated), the cytotoxicity at 10 µM is 8.49%. On to `CSCCC(NC(=O)c1ccc2ccccc2n1)C(=O)N(C)C` (configuration not stated), for which the cytotoxicity at 10 µM was -12%. `CC(C)(C)c1cnc(CN2CCC(NC(=O)NC3CCCCC3)CC2)o1`: the cytotoxicity at 10 µM was -3.73%. The figure for `Cc1nc(-c2ccccc2)sc1CSCCC(N)=O` is -7.97%; for `O=C(COCc1ccccc1Cl)N1CCN(c2ccc(Br)cn2)CC1` it is 46.6%. In the case of `O=C(NC1CC1)N1C[C@H]2CN(Cc3cccc(F)c3)C(=O)[C@H]2C1` it was -70.5%.

For the compound `CS(=O)(=O)N[C@H]1CN(C(=O)c2cscn2)[C@@H]2CCCO[C@H]12`, the cytotoxicity at 10 µM is -84.6%. For the compound `O=C1CC2(CCN(Cc3ccoc3)C2)CN1c1ccc2c(c1)OCO2` (configuration not stated), the cytotoxicity at 10 µM is -6.72%. The figure for `CCCOC(=O)N1CCn2nc(-c3nc4ccccc4n3C)cc2C1` is 10.6%.

Regarding `COCC(=O)Nc1ccccc1Sc1c(C)n[nH]c1C`, the cytotoxicity at 10 µM is -10.2%. With `CC1CN(CC(=O)NCCc2ccncc2)Cc2ccccc2O1` (configuration not stated), the cytotoxicity at 10 µM was -0.369%. The figure for `CCC(=O)N1CCN(C(=O)Nc2ccc(Cl)cc2)[C@H]2CS(=O)(=O)C[C@H]21` is -43.9%. For `COc1cccc(-c2nc3c([nH]2)CCNC3)c1F`, the cytotoxicity at 10 µM is -44.7%.

With `O=C1N(Cc2ccc(F)c(F)c2)CCCC1(O)CNCc1cccnc1` (configuration not stated), the cytotoxicity at 10 µM was found to be 0.598%. The figure for `COc1ccc(C(=O)C2CCCN(c3cc(N)ncn3)C2)c(C)c1` (configuration not stated) is 5.31%; for `CCCc1nc(N2CCC(CCO)CC2)c2cnn(C)c2n1` it is 2.28%; for `COc1cccc(CN2CCCCC2CN2CCOCC2)c1F` (configuration not stated) it is 2.64%. In the case of `Cc1ccccc1OC1CCN(C(=O)c2c[nH]c(=O)[nH]c2=O)CC1`, the cytotoxicity at 10 µM was 5.25%. Regarding `CNc1ncc(CN(C)Cc2cc(O)c3cccc(Cl)c3n2)cn1`, the cytotoxicity at 10 µM is 7.05%. In the case of `COc1ccc2c(C)c(C(=O)NC3CCCOC3)oc2c1` (configuration not stated) it was -7.28%; in that of `COc1nccnc1-c1cc(NC2CCCC2)nc2[nH]ccc12`, 1.97%. In the case of `COc1ccc(C(=O)NC2CC2)c(OC2CCN(CCCSC)CC2)c1`, the cytotoxicity at 10 µM is -1.76%. The figure for `Cc1cccc2c(CCNC(=O)[C@H](N)c3ccccc3)c[nH]c12` is -3.55%; for `CC(C)C1CN(C(=O)c2cn3cc(Cl)cnc3n2)CCCN1CC1CC1` (configuration not stated) it is 3.46%. With `Cn1cc(-c2c(C#N)c(N)nc3c2CCc2[nH]ccc2-3)cn1`, the cytotoxicity at 10 µM is -4.37%. In the case of `N#CC1(c2ccccc2)CCN(C(=O)C2CCCN(CC(N)=O)C2)CC1` (configuration not stated) it was -7.47%; in that of `Cn1ccnc1-c1ccc(NC[C@H]2CCc3ccccc3O2)nn1`, -5.71%. Turning to `COc1cccc2c(=O)n(C3CCCNC3)cnc12` (configuration not stated), the cytotoxicity at 10 µM was -42.4%. As for `NC(=O)CN1CCC(C(=O)NCCn2cc(Cl)cn2)CC1`, the cytotoxicity at 10 µM was -45.6%. Regarding `Fc1cccnc1Oc1cc(F)c(CN2CCCC2)c(Cl)c1`, the cytotoxicity at 10 µM is 3.3%. In the case of `O=C(Nc1ccc2c(c1)OCO2)N1CCN(CCc2ccccc2)CC1`, the cytotoxicity at 10 µM was -9.28%.

Take `CN(C)[C@H]1CCCCN(C(=O)c2cccc(-c3cccc(F)c3)c2)C1`: the cytotoxicity at 10 µM is -6.3%. As to `Cc1cnn(CCNc2ncnc3c2CCN(CC2CCOC2)CC3)c1` (configuration not stated), the cytotoxicity at 10 µM is -4.24%. With `Cc1ccc(CN2CCN(C(=O)c3ccc(CO)cc3)C(C)C2=O)cc1` (configuration not stated), the cytotoxicity at 10 µM was 6.42%. With `Cc1nc(C2CCN(C[C@H](C)CO)CC2)cc(N2CCOCC2)n1`, the cytotoxicity at 10 µM was -9.3%. In the case of `Cc1ncc(CNC2CC(=O)N(CCc3cccc(Cl)c3)C2)n1C` (configuration not stated) it was -133%; in that of `O=c1[nH]c(NC2CCCC2)nc2nccc(-c3ccsc3)c12`, -12.1%.

Turning to `Cc1c[nH]c(CN(C)c2nc(C3CCCC3)nc3c2cnn3C)n1`, the cytotoxicity at 10 µM was -7.56%. In the case of `CCS(=O)(=O)N(C)c1ccc(C(=O)N2CCCC(C)C2)cc1` (configuration not stated) it was -15.4%; in that of `Cc1cc(C(F)(F)F)nn1CCCNC(=O)C1CCCO1` (configuration not stated), -6.5%. In the case of `Cc1cc2n(n1)CC(CNCc1ccc(OCC3CC3)nc1)CN2` (configuration not stated) it was -8.42%. The figure for `CCc1ccccc1OCC(=O)N1CCOCC1c1ncon1` (configuration not stated) is -8.93%; for `CCOc1cc(C)nc(N2CCN(C(=O)C(C)NC(C)=O)CC2)n1` (configuration not stated) it is -4.41%; for `COc1cc(C)nc(N2CCN(C(=O)CN(C)C(C)C)CC2)n1` it is -14.6%. Regarding `CN(C(=O)Cc1ccccc1Cl)C1CCN(c2ccccn2)CC1`, the cytotoxicity at 10 µM was -7.48%. The figure for `Cc1nc(NC(=O)CN2CCOC(Cn3cccn3)C2)sc1C` (configuration not stated) is -8.27%.

For `CC(C)(C)c1nc(CN2CCCC2Cn2cccn2)no1` (configuration not stated), the cytotoxicity at 10 µM was determined as 0.222%. In the case of `CCn1cnnc1CNC(=O)N1CCN(c2nc(C)c(C)s2)CC1` it was -9.62%; in that of `Cc1nc(CN(C)C2CCN(Cc3nc4ccccc4s3)C2)no1` (configuration not stated), -4.27%. In the case of `CC(C)c1nc(C2CCCN2C(=O)c2nccnc2N)no1` (configuration not stated) it was -1.96%; in that of `CC(O)CN1CCN(C(=O)c2ccc3c(c2)COC3)CC1` (configuration not stated), -6.44%. The figure for `O=C(NCC(F)F)c1cnc(C2CCCN2)cn1` (configuration not stated) is 0.13%; for `CCCC(=O)N(CCCN1CCOCC1)c1nc2c(C)c(C)ccc2s1` it is -12.6%; for `c1cnc(N2CC[C@@H](N3CCOCC3)[C@@H]2Cc2ccncc2)nc1` it is 2.9%. Regarding `Cc1cnc(N2CCC3(CCCN3C(=O)c3ccco3)CC2)nc1`, the cytotoxicity at 10 µM came out at 6.71%. The figure for `Cc1ccc2c(c1)CN(C(=O)C1CCCCC1)C(CN(C)C)CO2` (configuration not stated) is 1.85%; for `CCc1c(C)[nH]c(C(C)(C)N)nc1=O` it is -11%; for `CCN1CCC2(CC1)CN(C(=O)c1cccnc1)c1ccc(Cl)cc12` it is -111%. On to `Cn1nc(COc2cccnc2)c2c1CCN(CC1CC1)C2`, for which the cytotoxicity at 10 µM was -97.8%. Consider `CC(C)C(=O)NC1CC2(CCN(CC(=O)N(C)C)CC2)c2ccccc21` (configuration not stated), for which the cytotoxicity at 10 µM is -103%. The figure for `Cc1noc(C)c1CN1CCC2(CCN(Cc3cccc(F)c3)CC2)C1` is -122%; for `COc1ncccc1CNC1CCc2c(ccc(=O)n2C)C1` (configuration not stated) it is -103%; for `Cc1ncoc1C(=O)N1C[C@H]2CCC[C@@]2(COCc2cccnc2)C1` it is 4.53%.
